Assay results taken from ChEMBL document CHEMBL1932986, “Synthesis and in vitro antimycobacterial activity of compounds derived from (R)- and (S)-2-amino-1-butanol - The crucial role of the configuration” (Eur J Med Chem, 2012).
In brackets after ≈: the same amount, converted by molar mass. Activity calls are given as the source filed them. No cut-off for these calls is given here.

Tests used:
Staphylococcus aureus [1] = assay: Antibacterial activity against Staphylococcus aureus NRRL B 313 at 50 mg/ml after 24 hrs by agar diffusion test; assay type: functional; conditions: for zone of inhibition at 50000 µg/mL: NRRL B 313, 24 h, read-out: DIZ
In short: (§1)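 Agar diffusion: bacteria grown 24 h at 37 °C on nutrient agar. Wells in the agar are filled with […] of compound solution in DMSO at various concentrations. The diameter of the clear zone around the application point is measured. Bracketed values give the lowest concentration (mg/ml) that produces a zone >11 mm. A first screen is run at 50 mg/ml.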

[2] = Solubility of the compound in deionized water; assay type: physicochemical
Micrococcus luteus [3] = assay: Antibacterial activity against Sarcina lutea ATCC 9341 at 50 mg/ml after 24 hrs by agar diffusion test; assay type: functional; conditions: for zone of inhibition at 50000 µg/mL: ATCC 9341, 24 h, read-out: DIZ; in short: as §1
HEK-293T = assay: Cytotoxicity against human HEK293T cells after 72 hrs by MTT assay; assay type: cell-based
In short: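 293T cells in RPMI-1640 with 10% heat-inactivated FCS and 2 mM L-glutamine, 37 °C, 5% CO2. Cells seeded at 3.5 × 10⁵ cells/ml, grown 24 h, then exposed 72 h to DMSO-diluted compounds (final solvent ≤0.5%), ≥8 wells per concentration. MTT added 4 h, formazan dissolved in 5% HCOOH/2-propanol, absorbance read at 580 nm. IC50 obtained by sigmoidal nonlinear regression against untreated control.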

Candida tropicalis [4] = assay: Antifungal activity against Candida tropicalis ATCC 20336 at 50 mg/ml after 72 hrs by agar diffusion test; assay type: functional; conditions: for zone of inhibition at 50000 µg/mL: ATCC 20336, 72 h, read-out: DIZ
In short: (§2)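 Agar diffusion: yeasts grown on yeast peptone dextrose agar and fungi on potato dextrose agar. Wells are filled with […] of compound solution in DMSO at various concentrations, and the clear-zone diameter is measured. Bracketed values give the lowest concentration (mg/ml) that produces a zone >11 mm. A first screen is run at 50 mg/ml.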

Saccharomyces cerevisiae [5] = assay: Antifungal activity against Saccharomyces cerevisiae ATCC 9763 at 50 mg/ml after 72 hrs by agar diffusion test; assay type: functional; conditions: for zone of inhibition at 50000 µg/mL: ATCC 9763, 72 h, read-out: DIZ; in short: as §2
Bacillus cereus [6] = assay: Antibacterial activity against Bacillus cereus ATCC 11778 at 50 mg/ml after 24 hrs by agar diffusion test; assay type: functional; conditions: for zone of inhibition at 50000 µg/mL: ATCC 11778, 24 h, read-out: DIZ
In short: (§3)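 Agar diffusion: wells in agar filled with […] DMSO solution of compound at various concentrations; diameter of clear zone around application point measured. Bacteria grown 24 h at 37 °C on nutrient agar. Compounds first screened at 50 mg/ml; those active then tested at lower concentrations. Bracketed value = lowest concentration (mg/ml) giving zone >11 mm, reported only if activity retained at ≤1.25 mg/ml.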

Penicillium chrysogenum [7] = assay: Antifungal activity against Penicillium chrysogenum CECT 2802 at 50 mg/ml after 72 hrs by agar diffusion test; assay type: functional; in short: as §2
[8] = Selectivity index, ratio of IC50 for human HEK293T cells to MIC for Mycobacterium tuberculosis H37Rv; assay type: functional, HEK-293T
Bacillus [9] = assay: Antibacterial activity against Bacillus idosus B 241 at 50 mg/ml after 24 hrs by agar diffusion test; assay type: functional; conditions: for zone of inhibition at 50000 µg/mL: B 241, 24 h, read-out: DIZ; in short: as §3
Acinetobacter johnsonii [10] = assay: Antibacterial activity against Acinetobacter johnsonii ATCC 17909 at 50 mg/ml after 24 hrs by agar diffusion test; assay type: functional; conditions: for zone of inhibition at 50000 µg/mL: ATCC 17909, 24 h, read-out: DIZ; in short: as §3
Micrococcus luteus [11] = assay: Antibacterial activity against Micrococcus luteus ATCC 9631 at 50 mg/ml after 24 hrs by agar diffusion test; assay type: functional; conditions: for zone of inhibition at 50000 µg/mL: ATCC 9631, 24 h, read-out: DIZ; in short: as §3
Bacillus mycoides [12] = assay: Antibacterial activity against Bacillus mycoides DSMZ 274 at 50 mg/ml after 24 hrs by agar diffusion test; assay type: functional; conditions: for zone of inhibition at 50000 µg/mL: DSMZ 274, 24 h, read-out: DIZ; in short: as §3
Escherichia coli [13] = assay: Antibacterial activity against Escherichia coli ATCC 8739 at 50 mg/ml after 24 hrs by agar diffusion test; assay type: functional; in short: as §3
Bacillus subtilis [14] = assay: Antibacterial activity against Bacillus subtilis ATCC 6633 at 50 mg/ml after 24 hrs by agar diffusion test; assay type: functional; conditions: for zone of inhibition at 50000 µg/mL: ATCC 6633, 24 h, read-out: DIZ; in short: as §3
[15] = tested on: Mycobacterium tuberculosis; assay: Antimycobacterial activity against Mycobacterium tuberculosis H37Rv after 45 days; assay type: functional
In short: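 Canetti proportion method. Compound in DMSO is added to Löwenstein–Jensen egg medium before coagulation (30 min, 85 °C), tested at three levels plus a lower one where needed. Tubes are inoculated with H37Rv at 10⁵ cells/ml and incubated 45 days at 37 °C. Colony counts versus drug-free control give percentage inhibition.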

Priestia megaterium [16] = assay: Antibacterial activity against Bacillus megaterium NRRL 1353895 at 50 mg/ml after 24 hrs by agar diffusion test; assay type: functional; conditions: for zone of inhibition at 50000 µg/mL: NRRL 1353895, 24 h, read-out: DIZ; in short: as §3
[17] = tested on: Mycobacterium tuberculosis; assay: Ratio of ethambutol dihydrochloride MIC to compound MIC for Mycobacterium tuberculosis H37Rv; assay type: functional
Saccharomyces cerevisiae [18] = assay: Antifungal activity against Saccharomyces cerevisiae ATCC 9763 at 2 mg/ml after 72 hrs by agar diffusion test; assay type: functional, organism-based; in short: as §2
Micrococcus luteus [19] = assay: Antibacterial activity against Micrococcus luteus ATCC 9631 at 2 mg/ml after 24 hrs by agar diffusion test; assay type: functional, organism-based; in short: as §3
Penicillium chrysogenum [20] = assay: Antifungal activity against Penicillium chrysogenum CECT 2802 at 2 mg/ml after 72 hrs by agar diffusion test; assay type: functional, organism-based; in short: as §2
Escherichia coli [21] = assay: Antibacterial activity against Escherichia coli ATCC 8739 at 2 mg/ml after 24 hrs by agar diffusion test; assay type: functional, organism-based; in short: as §3
Acinetobacter johnsonii [22] = assay: Antibacterial activity against Acinetobacter johnsonii ATCC 17909 at 2 mg/ml after 24 hrs by agar diffusion test; assay type: functional; in short: as §3
Micrococcus luteus [23] = assay: Antibacterial activity against Sarcina lutea ATCC 9341 at 2 mg/ml after 24 hrs by agar diffusion test; assay type: functional, organism-based; in short: as §3
Priestia megaterium [24] = assay: Antibacterial activity against Bacillus megaterium NRRL 1353895 at 2 mg/ml after 24 hrs by agar diffusion test; assay type: functional, organism-based; in short: as §3
Bacillus cereus [25] = assay: Antibacterial activity against Bacillus cereus ATCC 11778 at 2 mg/ml after 24 hrs by agar diffusion test; assay type: functional, organism-based; in short: as §3
Bacillus subtilis [26] = assay: Antibacterial activity against Bacillus subtilis ATCC 6633 at 2 mg/ml after 24 hrs by agar diffusion test; assay type: functional, organism-based; in short: as §3
Staphylococcus aureus [27] = assay: Antibacterial activity against Staphylococcus aureus NRRL B 313 at 2 mg/ml after 24 hrs by agar diffusion test; assay type: functional, organism-based; in short: as §1
Bacillus mycoides [28] = assay: Antibacterial activity against Bacillus mycoides DSMZ 274 at 2 mg/ml after 24 hrs by agar diffusion test; assay type: functional, organism-based; in short: as §3
Bacillus [29] = assay: Antibacterial activity against Bacillus idosus B 241 at 2 mg/ml after 24 hrs by agar diffusion test; assay type: functional, organism-based; in short: as §3
Candida tropicalis [30] = assay: Antifungal activity against Candida tropicalis ATCC 20336 at 2 mg/ml after 72 hrs by agar diffusion test; assay type: functional, organism-based; in short: as §2

Structure (SMILES)	diameter of the inhibition zone (DIZ) (Staphylococcus aureus [1])	solubility [2] [µg/mL]	diameter of the inhibition zone (DIZ) (Micrococcus luteus [3])	IC50 (HEK-293T) [µM]	diameter of the inhibition zone (DIZ) (Candida tropicalis [4])	diameter of the inhibition zone (DIZ) (Saccharomyces cerevisiae [5])	diameter of the inhibition zone (DIZ) (Bacillus cereus [6])	diameter of the inhibition zone (DIZ) (Penicillium chrysogenum [7])	Selectivity Index [8]	diameter of the inhibition zone (DIZ) (Bacillus [9])	diameter of the inhibition zone (DIZ) (Acinetobacter johnsonii [10])	diameter of the inhibition zone (DIZ) (Micrococcus luteus [11])	diameter of the inhibition zone (DIZ) (Bacillus mycoides [12])	diameter of the inhibition zone (DIZ) (Escherichia coli [13])	MIC [15] [µM]	diameter of the inhibition zone (DIZ) (Priestia megaterium [16])	Ratio [17]	diameter of the inhibition zone (DIZ) (Bacillus subtilis [14])	also measured
CC[C@H](COC(C)=O)NC(c1ccccc1)(c1ccccc1)c1ccccc1	inactive	< 1000	inactive	114	inactive	inactive	inactive	inactive	8.5	inactive	inactive	inactive	inactive	inactive	13.4 (≈ 5 µg/mL)	inactive	–	–	zone of inhibition at 50000 µg/mL (Bacillus subtilis [14]): 13 mm
CCNC(=O)N[C@H](CC)CO	inactive	215000 (≈ 1340 mM)	inactive	114	inactive	inactive	inactive	inactive	91.2	inactive	inactive	inactive	inactive	inactive	1.25 (≈ 0.2 µg/mL)	inactive	5	inactive	–
CC[C@H](CO)NC(=O)c1ccccc1C(=O)N[C@H](CC)CO	inactive	46000 (≈ 149 mM)	inactive	244	inactive	inactive	inactive	inactive	375.4	inactive	inactive	inactive	inactive	inactive	0.65 (≈ 0.2 µg/mL)	inactive	5	inactive	–
CC[C@H](CO)NP(=O)(c1ccccc1)c1ccccc1	–	< 1000	–	155	–	–	–	–	224.6	–	–	–	–	inactive	0.69 (≈ 0.2 µg/mL)	–	5	–	zone of inhibition at 50000 µg/mL (Staphylococcus aureus [1]): 18 mm; zone of inhibition at 50000 µg/mL (Micrococcus luteus [3]): 18 mm; zone of inhibition at 50000 µg/mL (Candida tropicalis [4]): 22 mm; zone of inhibition at 50000 µg/mL (Saccharomyces cerevisiae [5]): 16 mm; zone of inhibition at 50000 µg/mL (Bacillus cereus [6]): 15 mm; zone of inhibition at 50000 µg/mL (Bacillus [9]): 15 mm; zone of inhibition at 50000 µg/mL (Acinetobacter johnsonii [10]): 17 mm; zone of inhibition at 50000 µg/mL (Micrococcus luteus [11]): 15 mm; zone of inhibition at 50000 µg/mL (Bacillus mycoides [12]): 15 mm; zone of inhibition at 50000 µg/mL (Bacillus subtilis [14]): 18 mm; zone of inhibition at 50000 µg/mL (Priestia megaterium [16]): 16 mm
CC[C@H](CO)NC(=O)c1ccccc1O	–	2000 (≈ 9.56 mM)	–	257	–	–	–	inactive	267.7	–	–	–	–	inactive	0.96 (≈ 0.201 µg/mL)	–	5	inactive	zone of inhibition at 50000 µg/mL (Staphylococcus aureus [1]): 11 mm; zone of inhibition at 50000 µg/mL (Micrococcus luteus [3]): 13 mm; zone of inhibition at 50000 µg/mL (Candida tropicalis [4]): 13 mm; zone of inhibition at 50000 µg/mL (Saccharomyces cerevisiae [5]): 15 mm; zone of inhibition at 50000 µg/mL (Bacillus cereus [6]): 11 mm; zone of inhibition at 50000 µg/mL (Bacillus [9]): 11 mm; zone of inhibition at 50000 µg/mL (Acinetobacter johnsonii [10]): 13 mm; zone of inhibition at 50000 µg/mL (Micrococcus luteus [11]): 11 mm; zone of inhibition at 50000 µg/mL (Bacillus mycoides [12]): 12 mm; zone of inhibition at 50000 µg/mL (Priestia megaterium [16]): 13 mm
CC[C@H](CO)N1C(=O)c2ccccc2C1=O	inactive	–	inactive	–	inactive	inactive	inactive	inactive	–	inactive	inactive	inactive	inactive	–	> 22.8	inactive	–	inactive	diameter of the inhibition zone (DIZ) (Saccharomyces cerevisiae [18]): inactive; diameter of the inhibition zone (DIZ) (Micrococcus luteus [19]): inactive; diameter of the inhibition zone (DIZ) (Penicillium chrysogenum [20]): inactive; diameter of the inhibition zone (DIZ) (Escherichia coli [21]): inactive; diameter of the inhibition zone (DIZ) (Acinetobacter johnsonii [22]): inactive; diameter of the inhibition zone (DIZ) (Micrococcus luteus [23]): inactive; diameter of the inhibition zone (DIZ) (Priestia megaterium [24]): inactive; diameter of the inhibition zone (DIZ) (Bacillus cereus [25]): inactive; diameter of the inhibition zone (DIZ) (Bacillus subtilis [26]): inactive; diameter of the inhibition zone (DIZ) (Staphylococcus aureus [27]): inactive; diameter of the inhibition zone (DIZ) (Bacillus mycoides [28]): inactive; zone of inhibition at 50000 µg/mL (Escherichia coli [13]; ATCC 8739, 24 h, read-out: DIZ): 11 mm; diameter of the inhibition zone (DIZ) (Bacillus [29]): inactive; diameter of the inhibition zone (DIZ) (Candida tropicalis [30]): inactive
CC[C@H](CO)N1Cc2ccccc2C1=O	inactive	1000 (≈ 4.87 mM)	inactive	89	inactive	inactive	inactive	inactive	91.8	inactive	inactive	inactive	inactive	inactive	0.97 (≈ 0.199 µg/mL)	inactive	5	inactive	–
CC[C@H](CO)NC(=O)c1ccc(N(C)C)cc1	inactive	1500 (≈ 6.35 mM)	inactive	173	inactive	inactive	inactive	inactive	20.5	inactive	inactive	inactive	inactive	inactive	8.46 (≈ 2 µg/mL)	inactive	–	inactive	–
